# The list is not random: actives were taken first. Their share in the collection is about 2.2%.
# APJ antag = blocks the human apelin receptor APJ; P35414; CHO-K1 APJ beta-arrestin complementation, luminescence; inhibition, % at 20 µM; hit rate 0.32% among 330,000;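 active = inhibition above about 40% at 20 µM, limit read from the data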;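 also: cells challenged with 10 nM apelin-13 agonist together with compound; plate controls were apelin-13 plus DMSO wells for no effect and DMSO wells lacking apelin-13 for full effect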
# Target sequence (P35414 whole entry, looked up): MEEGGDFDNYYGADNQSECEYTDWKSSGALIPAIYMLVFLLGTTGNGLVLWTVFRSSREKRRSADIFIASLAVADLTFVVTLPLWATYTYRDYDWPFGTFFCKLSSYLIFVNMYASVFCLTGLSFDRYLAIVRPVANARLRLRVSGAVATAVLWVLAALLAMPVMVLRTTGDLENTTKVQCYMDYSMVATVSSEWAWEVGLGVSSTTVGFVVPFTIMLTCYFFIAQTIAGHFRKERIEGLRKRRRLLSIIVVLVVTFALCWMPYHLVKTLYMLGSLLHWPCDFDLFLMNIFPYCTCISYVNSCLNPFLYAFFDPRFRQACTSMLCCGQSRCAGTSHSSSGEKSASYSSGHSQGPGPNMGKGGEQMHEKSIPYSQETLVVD
# APJ ag = activates the human apelin receptor APJ | P35414 | CHO-K1 APJ PathHunter beta-arrestin, luminescence; 0% DMSO wells, 100% apelin | activation, % at 20 µM | hit rate 0.11% among 330,000 | AID 2520;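 active = activation more than six SD over the plate average, tested at 20 µM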;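 also: 0% = DMSO alone and 100% = apelin-13 at 10 nM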
#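 assay system = CHO-K1 APJ beta-arrestin complementation cell line | input = cell density 1000 per well | dosing = compound 20 µM once, DMSO 1% | timing = compound 90 min 25 °C, reagent 1 h | measured by = luminescence from split beta-galactosidase complementation, Galacton Star/Emerald II substrate | read-out basis = APJ agonist activity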
# EBI2 antag = blocks human EBI2 receptor beta-arrestin signaling; P32249; EBI2 beta-arrestin recruitment, luminescence, 7a,25-OHC stimulated; inhibition, % at 5 µM; hit rate 0.81% among 360,000; AID 651636; in the data active = inhibition above about 38%;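 also: enzyme fragment complementation signal reports receptor beta-arrestin coupling in cells; 0% = agonist plus DMSO wells and 100% = wells without agonist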
# HTR2A ag = mouse HTR2A agonism via beta-arrestin recruitment | CHO-K1 mHTR2A beta-arrestin complementation, luminescence; percent of 30 µM serotonin response | activation, % at 7.6 µM | hit rate 0.66% among 360,000;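 active = activation above a run cutoff, the mean activation of all tested compounds plus 3 SD, cut at about 14% in these data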;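 also: 0% = plate median of compound wells and 100% = 30 µM serotonin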
# CCR6 antag = antagonists of human CCR6 receptor. P51684. AID 493098. CHO-K1 CCR6 PathHunter beta-arrestin, luminescence, CCL20-stimulated. hit rate 0.49% among 340,000. inhibition, % at 20 µM;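 active = compounds whose inhibition of the agonist-driven luminescence signal at 20 µM reaches about 50%, limit read from the data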;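 also: cells stimulated with CCL20 at 14 nM final; plate controls were DMSO with CCL20 for no effect and DMSO without agonist for full effect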
# CXCR6 block = inhibitors of human CXCR6 receptor | CHO-K1 PathHunter CXCR6 beta-arrestin, luminescence | O00574 | inhibition, % at 20 µM | hit rate 0.36% among 360,000; in the data active = inhibition above about 34%, passing the limit was not always enough;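 also: antagonist mode with CXCL16 agonist at 10 nM final; 0% = 10 nM CXCL16 with DMSO and 100% = unstimulated wells without agonist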
# Target sequence (O00574 whole entry, looked up): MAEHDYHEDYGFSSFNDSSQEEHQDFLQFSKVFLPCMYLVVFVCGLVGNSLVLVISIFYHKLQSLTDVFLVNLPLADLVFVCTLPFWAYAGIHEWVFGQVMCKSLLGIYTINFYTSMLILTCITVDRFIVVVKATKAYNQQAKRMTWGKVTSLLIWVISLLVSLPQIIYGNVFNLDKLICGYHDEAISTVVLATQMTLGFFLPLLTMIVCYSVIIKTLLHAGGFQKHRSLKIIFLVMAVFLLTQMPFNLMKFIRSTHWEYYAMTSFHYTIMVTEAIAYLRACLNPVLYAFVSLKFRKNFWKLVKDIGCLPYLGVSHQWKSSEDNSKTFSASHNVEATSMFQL
# OPRM1 ag = OPRM1 agonism in mouse HTR2A counterscreen; activation, % at 9.3 µM; shares compounds with HTR2A ag; U2OS OPRM1 beta-arrestin PathHunter, luminescence; DMSO 0%, DAMGO 9.3 µM 100%; hit rate 5.3% among 2,300;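 active = mean activation above the mean of DMSO-only wells plus 3 SD, cut at about 0.5% in these data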
# m5-HT2A ag conf = mouse HTR2A agonism confirmed; shares compounds with HTR2A ag; CHO-K1 PathHunter beta-arrestin recruitment, luminescence; DMSO 0%, 30 µM serotonin 100%; activation, % at 7.6 µM; hit rate 19% among 2,300; AID 624381;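 active = mean activation across triplicates above the hit threshold derived in the original primary screen, cut at about 15% in these data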
# The depositor's hits bear a star; . = no result shown.
SMILES,APJ antag,APJ ag,EBI2 antag,HTR2A ag,CCR6 antag,CXCR6 block,OPRM1 ag,m5-HT2A ag conf
CCC[C@H]1CN(Cc2cccnc2)C(=O)[C@@H]1CC(=O)Nc1ccc(Br)cc1,.,.,9.1,0.4,.,-3.3,.,.
CCOc1ccc(CCNC(=O)c2ccc3c(=O)[nH]c4c(C(=O)NC(C)C)sc(=S)n4c3c2)cc1,21.8,-6.0,10.2,18.8*,24.0,10.1,-0.6,0.1
CCn1c(=O)c(C(=O)CN2CCN(S(=O)(=O)c3ccccc3)CC2)c(N)n(Cc2ccccc2)c1=O,28.6,-0.7,9.2,1.6,3.2,2.9,.,.
COc1ccc(CN2C(=O)CN(S(C)(=O)=O)CC2(C)C(=O)NCc2ccccc2)cc1OC (centres undefined),.,.,-7.4,-0.2,.,.,.,.
COc1ccc(NC2c3ccccc3C(=O)N2Cc2ccco2)cc1OC (centres undefined),4.4,0.4,2.4,3.9,11.7,1.3,.,.
COc1ccc2cc(/C=N/NC(=O)CN(c3ccccc3C)S(=O)(=O)c3ccccc3)c(Cl)nc2c1,-6.9,-3.4,14.4,15.7*,0.5,6.7,-0.5,-4.2
CCc1nn2c(=O)cc(COC(=O)c3cc(Cl)c(OC)c(OC)c3)nc2s1,-2.3,-3.3,-1.0,17.0*,5.0,-6.8,-0.4,-2.7
Nc1c(Cl)ncnc1N1CCCC1,11.9,-3.0,-9.5,14.6*,6.6,3.1,-0.4,-2.8
COc1cc(NC(=O)COc2ccc([N+](=O)[O-])cc2)ccc1NC(=O)c1ccco1,.,.,1.7,-2.9,.,-0.7,.,.
C/C(=N\NC(=O)C(c1ccccc1)c1ccccc1)c1ccc(O)cc1,-19.8,-1.6,-9.5,6.5,25.3,2.7,.,.
O=C(CCN1CCN(c2ccccc2F)CC1)Nc1ccc2c(c1)OCO2,-2.0,-2.8,5.5,17.6*,4.1,3.6,-0.3,59.4*
Cc1ccccc1NS(=O)(=O)c1ccc(S(=O)(=O)N2CCCC2)cc1,.,.,-4.0,3.8,.,0.1,.,.
CCOC(=O)C1(C)CCCCN1C(=O)c1ccccc1OC (centres undefined),.,.,-6.3,-2.0,.,-1.9,.,.
Cc1cn(CCOc2ccc(Cl)cc2)c(=O)[nH]c1=O,6.2,-1.1,-11.3,16.8*,13.7,-4.2,-0.7,-4.2
CCN1C(=O)/C(=C2/C=Cc3ccccc3N2CC)SC1=S,16.0,-5.9,4.5,-1.7,32.6,20.6,.,.
COc1ccccc1CN(C)C(=O)CN1CCN(C(=O)c2cccs2)CC1,-1.4,-3.2,4.1,16.8*,3.0,-1.9,-0.5,27.3*
CCCCn1c(NC(=O)c2ccccc2)c(C#N)c2nc3ccccc3nc21,.,.,14.0,-0.7,19.8,10.2,.,.
COc1ccc(CN2CCN(c3ccccn3)CC2)c(OC)c1,1.2,-0.5,-10.4,40.2*,-2.9,2.4,-0.2,82.4*
CC(=O)NC(c1ccccc1)c1nc(-c2cc3ccccc3o2)cs1 (centres undefined),.,.,2.3,-6.2,.,1.9,.,.
CCc1ccccc1-n1nnnc1SCC(=O)Nc1cc(C)on1,13.5,-1.9,-4.5,15.4*,14.1,0.4,0.3,6.7
Cc1cccc(/C=N/n2c(-c3cc(-c4ccccc4)n[nH]3)n[nH]c2=S)c1,-26.2,-2.1,-0.2,-5.4,3.8,-1.5,.,.
O=C1c2ccccc2C(c2nnnn2-c2ccc3ccccc3c2)N1C1CC1 (centres undefined),.,.,-3.0,-6.1,.,-4.8,.,.
COc1ccc(C(=O)N/C(N)=N/c2nc3ccccc3o2)cc1,5.9,-0.6,9.9,0.5,-8.1,-8.7,.,.
O=C(NCc1ccc(F)cc1)C1CCCN(S(=O)(=O)c2cccc3nonc23)C1 (centres undefined),-10.8,-3.7,9.9,17.4*,2.7,-3.4,-0.6,-4.5
CCn1c(O)c(N=Nc2ccc3ccccc3n2)c2ccccc21,12.7,-2.4,29.2,-2.6,13.2,4.5,.,.
SMILES,APJ antag,APJ ag,EBI2 antag,HTR2A ag,CCR6 antag,CXCR6 block,OPRM1 ag,m5-HT2A ag conf
Cc1nc2ccccn2c(=O)c1NC(=O)c1ccc2c(c1)OCO2,.,.,-3.7,1.8,.,5.0,.,.
c1cncc(Nc2nc(-c3cccnc3)cs2)c1,7.5,-4.7,6.9,2.2,-9.3,-2.1,.,.
CN(c1cccc(F)c1)c1cc2c(c3c1ccn3C)C1CCC2O1 (centres undefined),.,.,13.2,-18.9,.,1.5,.,.
C[C@@H]1CN([C@H](C)CO)C(=O)CCCn2nncc2CO[C@H]1CN(C)S(=O)(=O)c1ccccc1F,.,.,3.0,0.8,.,3.3,.,.
COc1ccc(NC(=O)C2CCN(c3nc(-c4ccc(OC)cc4)no3)CC2)cc1,2.5,-2.0,10.1,17.1*,6.7,-8.4,0.2,0.0
CS(=O)(=O)c1ncc(Cl)c(C(=O)Nc2ccc(N3CCOCC3)cc2)n1,22.2,-0.3,2.2,5.8,44.1,25.1,.,.
CC(C)(C)N=C1SCC(C)(/C=N/O)S1 (centres undefined),-14.5,1.1,6.5,16.5*,0.1,6.6,-0.5,-1.7
Cc1cc(NC(=O)CSc2nnnn2-c2ccccc2C)no1,-3.4,-1.4,3.6,-3.8,2.2,-5.6,.,.
CC(C)(C)c1ccc(CC(=O)N2CCC2(C)C(=O)NS(=O)(=O)c2cccc(OC(F)F)c2)cc1 (centres undefined),.,.,4.2,16.3*,.,0.0,0.2,4.0
CCOc1ccc(C(=O)NC(=S)Nc2ccccn2)cc1[N+](=O)[O-],14.2,-1.4,5.0,-2.1,-1.9,9.0,.,.
COC(=O)[C@@]12C[C@@H](CC(=O)NCCCCc3ccccc3)C(=O)N(Cc3cccc4ccccc34)C1=CCC(C)(C)C2,.,.,33.5,-5.4,.,.,.,.
COc1cc2c(cc1OC)C(c1ccc3c(c1)Cc1ccccc1-3)OC(=O)C2 (centres undefined),.,.,-9.9,-0.4,.,-1.1,.,.
Cc1cccc(C)c1OCCCCn1cnc2ccccc2c1=O,-5.7,-0.1,10.1,-4.8,-11.9,-1.4,.,.
CN1CCC(N(C)C(=O)COc2ccccc2-c2ccccc2)CC1,-16.3,-0.9,11.2,17.5*,-8.2,1.6,-0.6,3.8
Cc1cc2c3c(c1C)C1(C(=O)N3C(C)(C)CC2C)C(C#N)=C(N)Oc2cc(O)ccc21 (centres undefined),-5.2,2.1,-10.1,25.0*,-0.1,-3.4,-0.5,2.7
Nc1ncnc2c1ncn2C1OCC(O)C1O (centres undefined),.,.,-9.8,3.2,.,-1.1,.,.
